HIV Env fusion = HIV envelope-mediated fusion inhibition | HeLa-JRFL Env/CEM21 cell fusion, luciferase | inhibition, % at 12.3 µM | 360,000 compounds, 1.1% hits | AID 651610;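 active means mean replicate inhibition score of at least 50 and every replicate individually at or above 50; inconclusive means only one of the two criteria met; inactive means mean below 50 and not all replicates reaching 50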;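 further: 0% = plate neutral controls and 100% = maraviroc near 300 nM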
Cneo AK release = Cryptococcus neoformans lysis via adenylate kinase release; 360,000 compounds, 0.2% hits; C. neoformans lysis, adenylate kinase release luminescence, 4 h; normalised: neutral wells 0, clomiphene wells 100; lysis activity, % at 15 µM;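 active means mean lysis activity across replicates of at least 80%, whatever share of replicates individually reach that level; inactive means mean lysis activity below 80%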
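Material – log-phase Cryptococcus neoformans yeast cells · Input – 5 × 10^6 yeast cells/mL · Medium – fresh YPD growth medium · Doses – single compound concentration per well · Timing – static 4 h at 37 °C with compound, 1 h detection · Detection – adenylate kinase release luminescence · Read-out – signal increase indicating cell lysis · Control set – Clomiphene as positive lysis control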
rRNA inh HTS = inhibitors of bacterial rRNA selective over humanized ribosomes. E. coli WT GFP vs humanized-ribosome RFP mutants, fluorescence, 24 h; active compounds read low; DMSO median 0, no signal -100. GFP signal change (wild-type ribosome), % (test concentration not listed). 350,000 compounds, 1.6% hits;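 active means significant combined selectivity score with lowered wild-type GFP, culture density cut under 30%, mutant RFP and density less affected; inactive means any of these conditions unmet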
ERAP1 HTS inh = inhibitors of human ERAP1 aminopeptidase | Q9NZ08 | recombinant ERAP1, Leu-AMC fluorescence, 60 min | inhibition, % at 10.7 µM | 340,000 compounds, 0.15% hits | AID 652197;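 active means mean replicate inhibition of at least 30%, or all replicates individually reaching that 30% level; inactive means mean below 30% and not every replicate reaching it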;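 further: 0% = neutral control wells and 100% = L-leucinethiol positive control wells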
Target sequence (Q9NZ08 whole entry, looked up): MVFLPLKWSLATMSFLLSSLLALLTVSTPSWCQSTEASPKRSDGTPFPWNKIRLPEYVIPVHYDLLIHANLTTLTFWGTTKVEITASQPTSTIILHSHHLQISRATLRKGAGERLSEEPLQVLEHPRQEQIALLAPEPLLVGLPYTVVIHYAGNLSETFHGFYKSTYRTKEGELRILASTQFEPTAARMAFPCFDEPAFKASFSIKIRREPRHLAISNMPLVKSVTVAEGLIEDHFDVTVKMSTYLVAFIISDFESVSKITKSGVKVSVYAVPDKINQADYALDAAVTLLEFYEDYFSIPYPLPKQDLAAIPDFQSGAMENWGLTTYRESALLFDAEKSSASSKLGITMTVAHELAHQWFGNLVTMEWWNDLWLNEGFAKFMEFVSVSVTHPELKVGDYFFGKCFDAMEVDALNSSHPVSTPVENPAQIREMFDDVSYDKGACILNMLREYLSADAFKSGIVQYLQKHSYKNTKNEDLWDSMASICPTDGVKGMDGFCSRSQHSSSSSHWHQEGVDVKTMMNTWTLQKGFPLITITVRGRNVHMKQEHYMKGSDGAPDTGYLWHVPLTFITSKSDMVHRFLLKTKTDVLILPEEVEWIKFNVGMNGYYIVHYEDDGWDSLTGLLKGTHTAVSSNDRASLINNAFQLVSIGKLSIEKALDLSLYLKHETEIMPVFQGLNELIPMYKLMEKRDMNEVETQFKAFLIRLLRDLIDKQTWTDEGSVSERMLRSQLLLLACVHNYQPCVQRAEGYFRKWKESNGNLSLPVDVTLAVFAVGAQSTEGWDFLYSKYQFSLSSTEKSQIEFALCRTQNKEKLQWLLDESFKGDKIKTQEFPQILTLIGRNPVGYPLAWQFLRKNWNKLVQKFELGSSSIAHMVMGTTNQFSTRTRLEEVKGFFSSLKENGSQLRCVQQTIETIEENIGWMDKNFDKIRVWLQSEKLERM
FGF22 binding = shifts melting point of recombinant human FGF22; Q9HCT0; recombinant FGF22 thermal shift, SYPRO orange fluorescence; percent of sucrose octasulfate shift, DMSO zero; activity (Tm shift, normalised), % at 9.99 µM; 340,000 compounds, 1.5% hits; AID 651658;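 active means mean Tm shift, scaled 0 neutral to 100 positive control, at about 1.3% or above, every replicate too, limit read from the data; inconclusive means no clear call, values can overlap the other calls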
PGC1a acetyl inh = lowers PGC1a acetylation signal in U2OS cells. AlphaScreen anti-acetyl-lysine; with virally co-expressed GCN5 acetyltransferase. inhibition, % at 15.6 µM. 350,000 compounds, 0.17% hits. AID 651687;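 active means every replicate shows inhibition of at least 40%; inconclusive means mean inhibition at least 40% but some replicate below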;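 further: 0% = neutral control wells and 100% = positive control wells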
HepG2 cytotox = cytotoxic compounds in HepG2 cells. activity change, negative = cytotoxicity, unspecified at 26 µM. shares compounds with rRNA inh HTS. 30 tested, under 10 active. HepG2 viability, ATP luminescence, 72 h. AID 743480;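 active means compounds whose fitted half-maximal signal-loss concentration is at most twice their highest valid dose; inconclusive means flat curve with 30 to 70% signal loss, or poor fit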
AID977621 = wild-type E. coli growth inhibition versus H69 humanized strain – H69 mutant RFP, wild-type GFP, cherry-pick, dose response | shares compounds with rRNA inh HTS | fluorescence, 24 h | activity change, negative = inhibition at 50 µM | 1,900 tested, under 10 active;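 active means Wild-type ribosome reporter drop at least double the humanized mutant ribosome reporter drop, growth loss under a set limit; inconclusive means no clear call, values can overlap the other calls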;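 further: wild-type GFP and H69 mutant RFP strains grown together 50/50 in each well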
AID977628 = E. coli growth inhibition, wild-type GFP versus h24 humanized RFP strain, dose response, h24 mutant RFP vs wild-type GFP, cherry-pick. shares compounds with rRNA inh HTS. E. coli WT GFP strain growth, fluorescence, 24 h. activity change, negative = inhibition at 50 µM. 1,900 tested, under 10 active. AID 977628;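 active means compound lowering the normal-ribosome reporter at least twice as much as the humanized-ribosome reporter, growth loss under a set limit; inconclusive means no clear call, values can overlap the other calls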;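 further: wild-type GFP and h24 humanized RFP strains co-cultured 1 to 1 per well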
Numbers without * were called inactive; ? = inconclusive; . = no result given; ! = not confirmed by another sample; [ ] = remark or other dose. Only some compounds are listed: those with a hit (about 3.5% of all), similar ones and a draw of the others.

SMILES	HIV Env fusion	Cneo AK release	rRNA inh HTS	ERAP1 HTS inh	FGF22 binding	PGC1a acetyl inh	AID977621	AID977628	others
COc1cccc(NC(=O)N(C)C[C@H]2Oc3ncc(C#Cc4cccnc4)cc3C(=O)N([C@H](C)CO)C[C@H]2C)c1	9[16.7 µM]	-1	-39*	-2	0	-3	-12	8.5
Cc1ccc(-n2c(O)c(C=Nc3ccccc3-c3n[nH]c(=S)[nH]c3=O)c3ccccc3c2=O)c(C)c1	20	.	-44	15	0	-7	.	.
COc1cccc(SCC(=O)N2CCN(c3ccccc3)CC2)c1	5	4	-23*	-1	0	9	-12	?
Brc1ccc(Nc2ncnc3[nH]ncc23)cc1	10	0	-20*	8	0	9	-12	.
Cc1noc(C)c1NC(=O)Nc1ccc2c(c1)C(=O)N([C@@H](C)CO)C[C@H](C)[C@H](CN(C)C(=O)Nc1ccc3c(c1)OCO3)OCCCC[C@H](C)O2	11[16.7 µM]	-1	2	0	0	0	.	?
CCc1cccc(CC)c1NC(=O)Cn1c(-c2ccc(F)cc2)noc1=O	-6	.	-17*	9	0	-12	-8.7	5.4
Cc1cc(C)cc(NS(=O)(=O)c2cc(C(=O)NCc3ccccn3)ccc2Cl)c1	-8	8	-20*	1	0	.	-3.2	-8
COc1cc2c(cc1[N+](=O)[O-])-c1ccc([N+](=O)[O-])cc1C2	-144	-1	-23*	-1	0	7	.	?	HepG2 cytotox=-23
N#Cc1ccc(Oc2ccc(S(=O)(=O)N3CCCCC3)cn2)cc1	.	1	-1	-1	.	-2	.	.
Cc1ccc(/C=C/C(=O)Nc2ccc(S(N)(=O)=O)cc2)o1	18	.	21	-1	0	.	.	.
CC(C)(C)N(Cc1ccccc1)C(=O)COC(=O)Cn1cnc2ccccc2c1=O	2	.	-32*	-1	0	6	-1.2	-2.9
Cc1cccc(NS(=O)(=O)c2cc3c(cc2C)NC(=O)CO3)c1	5	0	-18*	3	0	.	-1	-9.1
C[C@H]1CN([C@@H](C)CO)C(=O)Cc2cc(NC(=O)c3ccncc3)ccc2O[C@H]1CN(C)S(=O)(=O)c1cccs1	-7[16.7 µM]	-2	-3	0	0	2	.	.
C[C@@H]1CCCCO[C@H](CN(C)C(=O)CCCN(C)C)[C@@H](C)CN([C@H](C)CO)C(=O)c2cc(NC(=O)Nc3cccc4ccccc34)ccc2O1	-13[16.7 µM]	-2	-1	-5	0	7	?	8.2
C[C@@H]1CN([C@@H](C)CO)C(=O)c2cccc(N(C)C)c2O[C@H]1CN(C)C(=O)Nc1cccc2ccccc12	-6[16.7 µM]	0	-5	2	0	-5	.	.
CCCCNC(=S)NNC(=O)c1csc(C)c1	-35	-1	.	.	.	-6	.	.
CC(C)C[C@H]1COc2cc(Br)ccc2S(=O)(=O)N1	17	6	-22*	.	0	-7	0.022	?
CC(=O)c1c(C)[nH]c(C(=O)Nc2nc(C)cs2)c1C	27	-3	-21*	-2	0	-3	-20	-17
O=C(Nc1ccc2nc(-c3cccnc3)[nH]c2c1)c1ccco1	-8	-5	-31*	6	0	-8	-13	.
COC(C(=O)Nc1ccnn1C1CCN(Cc2ccc(Cl)s2)CC1)c1ccccc1 (stereo unspecified)	6	0	-22*	2	0	10	-4.8	-9.8
Cc1ccc(C)c(-c2[nH]ncc2CN2CCCC(CO)(Cc3ccccc3C)C2)c1 (stereo unspecified)	-5	.	-30*	2	0	.	-8.9	.
O=C1c2ccccc2C(c2nnnn2Cc2ccccc2)N1Cc1cccc(F)c1 (stereo unspecified)	-13	.	-23*!	.	0	.	-4.9	-5.4
COc1ccc(-c2sc3ccccc3c2-c2ccc(O)cc2)cc1	21	13	-31	-1	0	-4	.	.
CCOC(=O)c1cnc2c(ccc3ccccc32)c1NCCCN(C)C	-178	-5	-26*	-1	0	0	-4.3	.
Nc1sc(-c2ccccc2)cc1C(=O)NCCN1CCOCC1	12	.	6	-2	0	.	.	.
SMILES	HIV Env fusion	Cneo AK release	rRNA inh HTS	ERAP1 HTS inh	FGF22 binding	PGC1a acetyl inh	AID977621	AID977628	others
COc1ccc(Cl)cc1NC(=O)CN(C)CC(=O)Nc1ccccc1-c1ccccc1	63*	0	-24*	-3	0	-6	-9.7	.
COc1cccc(CN2CCC(n3nccc3NC(=O)C3CC3)CC2)c1	-1	3	9	-6	0	4	.	.
CCC(C)[C@H](NC(=O)c1cn(CC)c2cc3c(cc2c1=O)OCO3)C(=O)NCCCn1ccnc1 (stereo partly specified)	-5	0	3	-3	0	11	.	.
C[C@H]1CCCCO[C@H](CN(C)Cc2ccncc2)[C@@H](C)CN([C@@H](C)CO)C(=O)c2cc(NC(=O)CCC(F)(F)F)ccc2O1	-16[16.7 µM]	-3	-1	2	0	1	.	.
CN1CCN(C(=O)c2cc3nc(-c4ccco4)cc(C(F)(F)F)n3n2)CC1	20	.	-27*	13	0	.	-9.9	-4.4
CC=Cc1ccc2n(c1=O)C[C@@H]1[C@@H](CO)[C@H](C(=O)NC3CCC3)[C@H]2N1C(=O)c1cnccn1 (mixture of isomers)	.	.	3	0	.	3	.	.
C[C@@H]1CCCCO[C@@H](CN(C)C(=O)Nc2ccc(F)cc2)[C@H](C)CN([C@H](C)CO)C(=O)c2cc(NS(=O)(=O)c3ccccc3)ccc2O1	0[16.7 µM]	-1	-4	-2	-1	1	.	.
CCN1CCN(c2nc3c(c(=O)n(C)c(=O)n3C)n2Cc2cccc3ccccc23)CC1	.	.	.	.	.	16	.	.
CCN(C(=O)COC(=O)CCc1ccccc1)c1ccccc1	-4	0	-34*	-5	0	3	.	-7.7
COc1ccccc1CNC(=O)C1CCCN(S(=O)(=O)c2cnc[nH]2)C1 (stereo unspecified)	-58	1	6	.	0	3	.	.
COC(=O)CNC(=O)COC(=O)c1ccc(Cl)nc1	4	2	-19*	0	0	5	-8.5	-5.9
Cc1nc2ccccn2c1C(=O)Nc1ccc(Cl)cc1	-13	.	-18*	-3	43	8	-8.1	-6.1
O=C(NCc1ccc2c(c1)OCO2)C1CCC(=O)N1C1CCCCC1 (stereo unspecified)	-14	-1	-23*	.	0	5	-1.6	?
Cc1ccc(S(=O)(=O)N2CC[C@H]3[C@H](CO)Nc4ccc(Br)cc4[C@H]32)cc1	.	56	-25*	2	0	-15	.	?	HepG2 cytotox=24
CCCCc1ccc(S(=O)(=O)Nc2ccc(C)c(NS(C)(=O)=O)c2)cc1	3	-1	-35*	0	0	-3	-2.8	.
Cc1ccsc1C(=O)N1CCCC(C(=O)c2cc(F)ccc2F)C1 (stereo unspecified)	9	-1	-16*	1	1	-9	.	?
Cc1ccc2sc(C)[n+](CCO)c2c1	9	2	17	-1	0	4	.	.
CC(=O)Nc1cccc(-c2csc(Nc3cc(C)ccn3)n2)c1	-135	-6	.	.	.	-32	.	.

Bioassay records: PubChem, Broad Institute
